Calls of active or inactive are those of the source. The calls are words filed in the database; no cut-off is given here.
What was measured:
Staphylococcus aureus [1] = assay: Antibacterial activity against Staphylococcus aureus ATCC 25923; assay type: functional, organism-based
Method in brief: (§1)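 Agar plate diffusion: 5.5 mm susceptibility disks loaded with 5 µg pure compound (1 mg for crude extracts) placed on agar plates seeded with the test organism (B. subtilis 168, S. aureus ATCC 25923, E. coli ATCC 25922 or C. albicans); inhibition zones read after 24 h incubation at 37 °C.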

Escherichia coli [2] = assay: Antibacterial activity against Escherichia coli ATCC 25922; assay type: functional, organism-based; method in brief: as §1
Bacillus subtilis [3] = assay: Antibacterial activity against Bacillus subtilis 168; assay type: functional, organism-based; conditions: subsp. subtilis str. 168; method in brief: as §1
Escherichia coli [4] = assay: Antibacterial activity against Escherichia coli ATCC 25922 at 5 ug after 24 hrs by agar plate diffusion assay; assay type: functional, organism-based; method in brief: as §1
Bacillus subtilis [5] = assay: Antibacterial activity against Bacillus subtilis 168 at 5 ug after 24 hrs by agar plate diffusion assay; assay type: functional; conditions: subsp. subtilis str. 168, 24 h, read-out: IZ; method in brief: as §1
Staphylococcus aureus [6] = assay: Antibacterial activity against Staphylococcus aureus ATCC 25923 at 5 ug after 24 hrs by agar plate diffusion assay; assay type: functional; conditions: ATCC 25923, 24 h, read-out: IZ; method in brief: as §1
Candida albicans = assay: Antifungal activity against Candida albicans at 5 ug after 24 hrs by agar plate diffusion assay; assay type: functional, organism-based; method in brief: as §1

Row | Compound | Activity (Staphylococcus aureus [1]) | Activity (Escherichia coli [2]) | Activity (Bacillus subtilis [3]) | inhibition zone (IZ) (Escherichia coli [4]) | zone of inhibition at 5 µg/disc (Bacillus subtilis [5]) [mm] | zone of inhibition at 5 µg/disc (Staphylococcus aureus [6]) [mm] | inhibition zone (IZ) (Candida albicans)
1 | CC1CCCCCC(O)C(=O)C(SC2CC(=O)OC(C)CCCCCC(O)C2=O)CC(=O)O1 (centres undefined) | inactive | inactive | inactive | – | – | – | –
2 | COC(=O)C(O)CSC1CC(=O)OC(C)CCCCCC(O)C1=O (centres undefined) | inactive | inactive | inactive | – | – | – | –
3 | CC(=O)OCc1ccc(C(=O)O)o1 [ACETYL SUMIKI'S ACID] | – | – | – | inactive | 7 | 7 | inactive
4 | O=C(O)c1ccc(CO)o1 [SUMIKI'S ACID] | – | – | – | inactive | 7 | 7 | inactive
